Results published in ChEMBL document CHEMBL3414508, “A few atoms make the difference: synthetic, CD, NMR and computational studies on antiviral and antibacterial activities of glycopeptide antibiotic aglycon derivatives” (Eur J Med Chem, 2015).

Key:
[1] = Antiviral activity against Influenza A virus (A/Hong Kong/7/1987(H3N2)) infected in MDCK cells assessed as cell viability after 72 hrs by MTS assay; type: functional, cell-based
Outline: (§1)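 Subconfluent MDCK cultures given serial compound dilutions together with virus at MOI 0.0004 PFU/cell. Incubation 72 h at 35°C. […] Means of 2 to 5 independent tests.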

[2] = Cytotoxicity against MDCK cells after 72 hrs by MTS assay; type: cell-based, Canis lupus familiaris; settings: dog
Outline: (§2)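 Uninfected MDCK cultures were run in parallel with serial compound dilutions for 72 h at 35°C. MCC is the concentration producing minimal changes in cell morphology, judged by microscopy. […] Means of 2 to 5 independent tests.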

Influenza B virus [3] = test: Antiviral activity against Influenza B virus (B/Hong Kong/05/1972) infected in MDCK cells assessed as reduction of virus-induced cytopathic effect after 72 hrs by microscopic analysis; type: functional, cell-based; settings: B/Hong Kong/05/1972, MDCK; outline: as §1
Influenza B virus [4] = test: Antiviral activity against Influenza B virus (B/Hong Kong/05/1972) infected in MDCK cells assessed as cell viability after 72 hrs by MTS assay; type: functional, cell-based; settings: B/Hong Kong/05/1972, MDCK; outline: as §1
[5] = Cytotoxicity against MDCK cells after 72 hrs by microscopic analysis; type: cell-based, Canis lupus familiaris; settings: dog; outline: as §2
[6] = Antiviral activity against Influenza A virus (A/Hong Kong/7/1987(H3N2)) infected in MDCK cells assessed as reduction of virus-induced cytopathic effect after 72 hrs by microscopic analysis; type: functional, cell-based; outline: as §1
Influenza A virus [7] = test: Antiviral activity against Influenza A virus (A/Puerto Rico/8/34(H1N1)) infected in MDCK cells assessed as cell viability after 72 hrs by MTS assay; type: functional, organism-based, A/Puerto Rico/8/1934(H1N1); outline: as §1
Influenza A virus [8] = test: Antiviral activity against Influenza A virus (A/Puerto Rico/8/34(H1N1)) infected in MDCK cells assessed as reduction of virus-induced cytopathic effect after 72 hrs by microscopic analysis; type: functional, organism-based; settings: A/Puerto Rico/8/1934(H1N1)
Outline: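 Subconfluent MDCK cultures given serial compound dilutions together with virus at MOI 0.0004 PFU/cell. Incubation 72 h at 35°C. Means of 2 to 5 independent tests.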

[9] = Influenza A virus, A/Puerto Rico/8/1934(H1N1), MDCK, 72 h

| SMILES | EC50 [1] | CC50 at 72 h [2] | EC50 (Influenza B virus [3]) | EC50 (Influenza B virus [4]) | MCC at 72 h [5] | EC50 [6] | EC50 (Influenza A virus [7]; [9]) | EC50 (Influenza A virus [8]) | EC50 (Influenza A virus [7]; mdck) |
| --- | --- | --- | --- | --- | --- | --- | --- | --- | --- |
| COC(=O)[C@H]1NC(=O)[C@H]2NC(=O)[C@H](NC(=O)[C@@H]3NC(=O)[C@H]4NC(=O)[C@H](NC(=O)[C@H](N)c5ccc(O)c(c5)Oc5cc4cc(O)c5C)[C@H](O)c4ccc(cc4)Oc4cc3cc(c4O)Oc3ccc(cc3)[C@H]2O)c2ccc(O)c(c2)-c2c(O)cc(O)cc21 | 2.5 µM | 44 µM | 5.1 µM | 5.4 µM | 81 µM | 4.6 µM | – | – | – |
| CC(=O)N[C@H]1[C@H](O[C@@H]2c3ccc(c(Cl)c3)Oc3cc4cc(c3O)Oc3ccc(cc3Cl)C[C@H]3NC(=O)[C@H](N)c5ccc(O)c(c5)Oc5cc(O)cc(c5)[C@H](NC3=O)C(=O)N[C@H]4C(=O)N[C@H]3C(=O)N[C@@H]2C(=O)N[C@H](C(=O)O)c2cc(O)cc(O)c2-c2cc3ccc2O)O[C@H](CO)[C@@H](O)[C@@H]1O | 34 µM | > 100 µM | > 100 µM | > 100 µM | ≥ 100 µM | 17 µM | 43 µM | – | – |
| COC(=O)[C@H]1NC(=O)[C@H]2NC(=O)[C@H](NC(=O)[C@@H]3NC(=O)[C@H]4NC(=O)[C@H](NC(=O)[C@H](Nc5c(NCc6ccc(-c7ccccc7)cc6)c(=O)c5=O)c5ccc(O)c(c5)Oc5cc4cc(O)c5C)[C@H](O)c4ccc(cc4)Oc4cc3cc(c4O)Oc3ccc(cc3)[C@H]2O)c2ccc(O)c(c2)-c2c(O)cc(O)cc21 | ≤ 0.42 µM | 39 µM | 0.84 µM | 1 µM | 20 µM | 0.15 µM | 0.21 µM | 0.15 µM | – |
| CC(=O)N[C@H]1[C@H](O[C@@H]2c3ccc(c(Cl)c3)Oc3cc4cc(c3O)Oc3ccc(cc3Cl)C[C@H]3NC(=O)[C@H](Nc5c(NCc6ccc(-c7ccccc7)cc6)c(=O)c5=O)c5ccc(O)c(c5)Oc5cc(O)cc(c5)[C@H](NC3=O)C(=O)N[C@H]4C(=O)N[C@H]3C(=O)N[C@@H]2C(=O)N[C@H](C(=O)O)c2cc(O)cc(O)c2-c2cc3ccc2O)O[C@H](CO)[C@@H](O)[C@@H]1O | > 100 µM | 6.5 µM | > 100 µM | > 100 µM | 0.8 µM | > 100 µM | > 100 µM | > 100 µM | – |
| COC(=O)[C@H]1NC(=O)[C@H]2NC(=O)[C@H](NC(=O)[C@@H]3NC(=O)[C@H]4NC(=O)[C@@H](Cc5ccc(c(Cl)c5)Oc5cc3cc(c5O)Oc3ccc(cc3Cl)[C@H]2O[C@@H]2O[C@H](CO)[C@@H](O)[C@H](O)[C@H]2NC(C)=O)NC(=O)[C@H](N)c2ccc(O)c(c2)Oc2cc(O)cc4c2)c2ccc(O)c(c2)-c2c(O)cc(O)cc21 | > 100 µM | > 100 µM | > 100 µM | > 100 µM | 100 µM | > 100 µM | > 100 µM | > 100 µM | – |
| COC(=O)[C@H]1NC(=O)[C@H]2NC(=O)[C@H](NC(=O)[C@@H]3NC(=O)[C@H]4NC(=O)[C@@H](Cc5ccc(c(Cl)c5)Oc5cc3cc(c5O)Oc3ccc(cc3Cl)[C@H]2O[C@@H]2O[C@H](CO)[C@@H](O)[C@H](O)[C@H]2NC(C)=O)NC(=O)[C@H](Nc2c(OC)c(=O)c2=O)c2ccc(O)c(c2)Oc2cc(O)cc4c2)c2ccc(O)c(c2)-c2c(O)cc(O)cc21 | > 100 µM | > 100 µM | > 100 µM | > 100 µM | 100 µM | > 100 µM | > 100 µM | > 100 µM | – |
| COC(=O)[C@H]1NC(=O)[C@H]2NC(=O)[C@H](NC(=O)[C@@H]3NC(=O)[C@H]4NC(=O)[C@@H](Cc5ccc(c(Cl)c5)Oc5cc3cc(c5O)Oc3ccc(cc3Cl)[C@H]2O[C@@H]2O[C@H](CO)[C@@H](O)[C@H](O)[C@H]2NC(C)=O)NC(=O)[C@H](Nc2c(NCc3ccc(-c5ccccc5)cc3)c(=O)c2=O)c2ccc(O)c(c2)Oc2cc(O)cc4c2)c2ccc(O)c(c2)-c2c(O)cc(O)cc21 | > 100 µM | 58 µM | > 100 µM | > 100 µM | 20 µM | > 100 µM | > 100 µM | > 100 µM | – |
| COc1c(N[C@H]2C(=O)N[C@@H]3Cc4ccc(c(Cl)c4)Oc4cc5cc(c4O)Oc4ccc(cc4Cl)[C@@H](O)[C@@H]4NC(=O)[C@H](NC(=O)[C@@H]5NC(=O)[C@@H](NC3=O)c3cc(O)cc(c3)Oc3cc2ccc3O)c2ccc(O)c(c2)-c2c(O)cc(O)cc2[C@@H](C(=O)O)NC4=O)c(=O)c1=O | > 100 µM | 49 µM | > 100 µM | > 100 µM | 100 µM | > 100 µM | > 100 µM | > 100 µM | – |
| O=C1N[C@H]2C(=O)N[C@H]3C(=O)N[C@H](C(=O)N[C@H](C(=O)O)c4cc(O)cc(O)c4-c4cc3ccc4O)[C@H](O)c3ccc(c(Cl)c3)Oc3cc2cc(c3O)Oc2ccc(cc2Cl)C[C@H]2NC(=O)[C@H](Nc3c(NCc4ccc(-c5ccccc5)cc4)c(=O)c3=O)c3ccc(O)c(c3)Oc3cc(O)cc(c3)[C@@H]1NC2=O | > 100 µM | 11 µM | > 100 µM | > 100 µM | 20 µM | > 100 µM | > 100 µM | > 100 µM | – |
| COC(=O)[C@H]1NC(=O)[C@H]2NC(=O)[C@H](NC(=O)[C@@H]3NC(=O)[C@H]4NC(=O)[C@@H](Cc5ccc(c(Cl)c5)Oc5cc3cc(c5O)Oc3ccc(cc3Cl)[C@H]2O)NC(=O)[C@H](Nc2c(NCc3ccc(-c5ccccc5)cc3)c(=O)c2=O)c2ccc(O)c(c2)Oc2cc(O)cc4c2)c2ccc(O)c(c2)-c2c(O)cc(O)cc21 | > 100 µM | 7.6 µM | > 100 µM | > 100 µM | 4 µM | > 100 µM | > 100 µM | > 100 µM | – |
| COC(=O)[C@H]1NC(=O)[C@H]2NC(=O)[C@H](NC(=O)[C@@H]3NC(=O)[C@H]4NC(=O)[C@@H](Cc5ccc(cc5)Oc5cc3cc(c5O)Oc3ccc(cc3)[C@H]2O)NC(=O)[C@H](Nc2c(NCc3ccc(-c5ccccc5)cc3)c(=O)c2=O)c2ccc(O)c(c2)Oc2cc(O)cc4c2)c2ccc(O)c(c2)-c2c(O)cc(O)cc21 | 0.7 µM | 20 µM | > 100 µM | > 100 µM | 16 µM | 0.52 µM | 0.58 µM | 0.67 µM | – |
| NC12CC3CC(CC(C3)C1)C2 [AMANTADINE] | 1.8 µM | > 500 µM | > 500 µM | > 500 µM | > 500 µM | 2 µM | 453 µM | – | – |
| NC(=O)c1ncn([C@@H]2O[C@H](CO)[C@@H](O)[C@H]2O)n1 [RIBAVIRIN] | 12 µM | > 100 µM | 7 µM | 3.4 µM | > 100 µM | 12 µM | – | – | 8.9 µM |
| CC(N)C12CC3CC(CC(C3)C1)C2 (stereo not given) [RIMANTADINE] | 1.1 µM | > 500 µM | > 500 µM | > 500 µM | > 500 µM | 4 µM | 15 µM | 4 µM | – |
| N[C@H]1C(=O)N[C@@H]2Cc3ccc(c(Cl)c3)Oc3cc4cc(c3O)Oc3ccc(cc3Cl)[C@@H](O)[C@@H]3NC(=O)[C@H](NC(=O)[C@@H]4NC(=O)[C@@H](NC2=O)c2cc(O)cc(c2)Oc2cc1ccc2O)c1ccc(O)c(c1)-c1c(O)cc(O)cc1[C@@H](C(=O)O)NC3=O [TEICOPLANIN AGLYCON] | > 100 µM | > 100 µM | > 100 µM | > 100 µM | 100 µM | > 100 µM | > 100 µM | > 100 µM | – |
